Compound activity: PubChem, several laboratories
UPR XBP1 act = adaptive UPR (XBP1) activation | 330,000 compounds, 0.33% hits | AID 463104 | activation, % at 20 µM | CHO-XBP1 luciferase reporter, IRE1-XBP1 UPR activation, luminescence; percent of tunicamycin response, DMSO as zero;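 active = versus positive control, 20 µM dose yields 30% or more activation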;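 note: 100% = tunicamycin at 10 µg/mL and 0% = DMSO only wells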
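Material: CHO cell line with stable XBP1 luciferase reporter; schedule: 16-18 h cell attachment at 37 °C, then 6 h compound exposure; signal: glow luminescence from Steady-Glo reagent; medium: serum-containing F12 medium, 10% FBS; benchmarks: tunicamycin 10 µg/mL and vehicle-only wells; read-out: percent activation relative to tunicamycin reference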
Dynein transport = blocks dynein driven cargo transport along microtubules; 3617.4 mouse cells, GR-EGFP nuclear translocation imaging; test concentration mostly 20 µM; stimulated with dexamethasone, 1 µM; active compounds read low; z-score, hits read low; 220,000 compounds, 0.47% hits; AID 1381;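 active = plate z-score of nuclear minus cytoplasmic receptor signal below a set negative limit, without overly bright fluorescence or cell loss, cut at about -3.5 in these data, passing the limit was not always enough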;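 note: z-score of nuclear minus cytoplasmic ring GR-EGFP intensity difference per well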
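Schedule: 48 h induction, then 1 h compound, then 30 min agonist, 37 °C. Buffer or medium: tetracycline-free induction medium containing charcoal-stripped FBS. Reagent: 1.0 µM final dexamethasone stimulus. Evaluation: nuclear versus cytoplasmic GR-EGFP signal, averaged per well. Signal: high-content fluorescence imaging after fixation.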
UPR CHOP act = activators of apoptotic arm of unfolded protein response (CHOP) | activation, % at 10 µM | AID 449763 | 330,000 compounds, 0.34% hits | CHO-CHOP luciferase reporter, UPR activation, luminescence; percent of tunicamycin response over DMSO baseline;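 active = at 10 µM dose, activation of 40% or more, normalized to positive control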;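 note: 100% = tunicamycin at 10 µg/mL and 0% = DMSO alone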
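System: CHO CHOP reporter cells. Amount: 500 cells per well. Buffer or medium: F12 medium, 10% FBS. Compound dosing: one dose, 10 µM in 0.5% DMSO. Incubation: 6 h compound exposure at 37 °C after overnight seeding. Technique: Steady-Glo luciferase luminescence. Benchmarks: tunicamycin and DMSO controls.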
CHOP inh = CHOP inhibition in unfolded protein response. CHO-K1 CHOP-promoter luciferase, tunicamycin-induced, 15-18 h. inhibition, % at 10 µM. 220,000 compounds, 3.8% hits. AID 2732;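 active = compounds that reduced the stress-induced luciferase reporter signal by more than about 70% of percent inhibition, limit read from the data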;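 note: 0% = tunicamycin plus vehicle and 100% = wells without tunicamycin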
Lmaj promast = inhibitors of Leishmania major promastigote growth. Leishmania major promastigotes, resazurin fluorescence viability. inhibition, % at 10 µM. 200,000 compounds, 9% hits. AID 1063; in the data active = inhibition above about 50%;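 note: promastigotes grown with compound for 44 hours at 28 °C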
T cruzi repl = blocks replication of Trypanosoma cruzi; T. cruzi beta-gal in NIH3T3, luminescence, 90 h; inhibition, % (no concentration beside the values); 300,000 compounds, 1.4% hits; AID 1885;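 active = mean inhibition across valid replicates above about 55%, limit read from the data; inconclusive = mean below that limit but half or more replicates reach it; inactive = mean below it, under half of replicates reach it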;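 note: signal also drops with host cell toxicity which is not excluded here; 0% = plate median of DMSO wells and 100% = zero luminescence signal; higher percent means less beta-gal luminescence so fewer parasites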
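Test system: β-gal T. cruzi (Tulahuen C4) inside NIH/3T3 cells / Quantity: 5,000 cells/well / Measured by: luminescence from GalScreen with 0.05% NP40, read after 60 min / Medium: DMEM plus 2% FBS / Measure: parasite load inhibition, % / Reagent: Tulahuen C4 trypomastigotes, 5000/well / Schedule: co-culture of at least 90 h after 3 h attachment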
Dynein confirm = dynein cargo transport inhibition, confirmation. shares compounds with Dynein transport. AID 463116. 1,000 compounds, 69% hits. 3617.4 GR-EGFP nuclear translocation imaging, dexamethasone-induced. calls only at 20 µM;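 active = inhibition of receptor movement into the nucleus at or above a set limit in both runs, with normal cell brightness and cell count; inconclusive = limit reached in only one run, brightness and count normal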;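 note: dexamethasone at 1 µM final in well for 30 min; nuclear minus cytoplasmic GR-EGFP mean intensity difference in channel 2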
CHOP inh conf = confirmation of CHOP induction inhibitors. CHO-CHOP promoter luciferase reporter, tunicamycin-induced, luminescence. shares compounds with CHOP inh. AID 504437. inhibition, % at 10 µM. 2,100 compounds, 45% hits;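 active = mean of three repeat readings of reporter signal inhibition above a set limit, cut at about 70% in these data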;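 note: 0% = tunicamycin plus vehicle and 100% = wells lacking tunicamycin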
CHOP UPR conf = confirmation of apoptotic unfolded protein response (CHOP) activators | shares compounds with UPR CHOP act | CHO-CHOP cells, CHOP-luciferase reporter luminescence; percent of tunicamycin response, DMSO as zero | activation, % at 10 µM | 1,000 compounds, 64% hits; in the data active = activation above about 33%;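 note: 0% = DMSO wells and 100% = tunicamycin 10 µg/mL wells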
* hit, by the source's call; ? = inconclusive; nt = no result given; + = active, no number; ! = repeats disagree. Many of the other results were omitted from the sample, so hits are more common in it than they were.

SMILES | UPR XBP1 act | Dynein transport | UPR CHOP act | CHOP inh | Lmaj promast | T cruzi repl | CHOP inh conf | others
NC(=O)c1ccc(OCC(O)CN2CC=C(c3ccc(F)cc3)CC2)cc1 (centres undefined) | nt | nt | nt | -7 | nt | nt | nt
CC(C)OCCCNC(=O)c1c(N)n(Cc2cccs2)c2nc3ccccc3nc12 | 0 | -0.28 | 1 | 105* | 18 | 50 | 58
c1ccc2c(CN3CCCCC3)c[nH]c2c1 | -1 | 1.2 | 0 | -20 | nt | -5 | nt
CCN(CC)c1ccc(C=C2C(=O)NC(=S)NC2=O)cc1 | 0 | -5.1* | 222* | -11 | nt | -6 | nt | Dynein confirm=?;CHOP UPR conf=135*
CCCn1c(=O)c2[nH]c(C3CCCC3)nc2n(CCCOC(=O)c2ccc(S(=O)(=O)F)cc2)c1=O | nt | nt | nt | 0 | nt | nt | nt
Cc1ccc(-c2cc(-c3ccccc3)cc(-c3ccccc3)[n+]2-c2ccc(C(=O)O)cc2)cc1 | 1 | nt | 0 | nt | nt | -9 | nt
Cc1ccc(N2C(=O)NC(=O)/C(=C\C=C\c3ccco3)C2=O)cc1 | -1 | -5.1* | -1 | 106* | nt | -23 | 132* | Dynein confirm=+
Cc1ccc(N2C(=O)NC(=O)/C(=C\C=C\c3ccco3)C2=O)cc1C | nt | -5.6* | nt | 110* | 100* | -8 | 104* | Dynein confirm=+
O=c1[nH]c(CN2CCNCC2)nc2ccccc12 | 0 | -1.3 | 0 | 98* | 0 | 8 | -84
Clc1ccc(CSC(Cn2ccnc2)c2ccc(Cl)cc2Cl)cc1 (centres undefined) | -4 | -0.21 | 1 | 108* | 99* | 50 | 49
C=C1C(=O)O[C@H]2C[C@@H](C)[C@@H]3C=CC(=O)[C@@]3(C)C[C@H]12 | -6 | -3.8* | 7 | 105* | nt | 23 | 90* | Dynein confirm=+
COc1ccc(OCC#CCN2CCC(C)CC2)cc1 | -2 | 1.3 | 0 | 9 | 23 | 10 | nt
C/C(=C\c1ccc(N(C)C)cc1)[N+](=O)[O-] | -1 | -4.5* | 224* | -10 | 100* | -9 | nt | Dynein confirm=+;CHOP UPR conf=150*
COc1ccc(Br)cc1CN1CCN(CCO)CC1 | 4 | -0.082 | 12 | 6 | 8 | -10 | nt
CN1C(=O)NC(=O)/C(=C\C=C\c2ccccc2[N+](=O)[O-])C1=O | -6 | -1.5 | 203* | 99* | 42 | -12 | -27 | CHOP UPR conf=263*
CN1CCC2(O)OCCCC2C1 (centres undefined) | -1 | -0.35 | 1 | 3 | nt | 3 | nt
CCC(=Nc1ccc2c(c1)CCC2)c1c(O)n(-c2ccc(OC)cc2)c(=O)[nH]c1=O | -6 | 0.079 | 4 | 53 | nt | nt | nt
COC(=O)C1=C(c2ccc3ccccc3c2)C[C@@H]2CC[C@H]1N2C(=O)N1CCCC1 | 0 | nt | 3 | nt | nt | nt | nt
COC(=O)C1=C(c2cccc(OC)c2OC)C[C@@H]2CC[C@H]1N2C(=O)NCc1cccc2ccccc12 | 0 | nt | 2 | nt | nt | 2 | nt
COc1ccc(S(=O)(=O)NC(CC(=O)N2CCC3(CC2)OCCO3)C(C)C)cc1 (centres undefined) | 0 | -0.63 | -2 | 4 | -4 | -8 | nt
CCCCCCCn1c(=O)c(C(=O)Nc2cnccn2)c(O)c2ccccc21 | 0 | 0.34 | 19 | 98* | nt | 6 | 116*
C=CCN(CC#CCOc1ccccc1OC)CC=C | 3 | -0.022 | 1 | 1 | 4 | -9 | nt
O=C1NC(=O)N(Cc2ccccc2)C(=O)/C1=C\C=C\c1ccco1 | -1 | -4.4* | 161* | 91* | 77* | -18 | nt | Dynein confirm=+;CHOP UPR conf=186*
Cc1ccc(-n2c(O)c(C=Nc3ccc(Br)cn3)c(=O)[nH]c2=O)cc1 | 0 | -1.3 | -1 | 5 | -5 | -21 | nt
Cc1ccc2c(c1)CC1(CN2C)C(=O)NC(=O)N(CCC2=CCCCC2)C1=O (centres undefined) | -3 | 1.8 | 3 | 107* | 5 | 0 | 25
SMILES | UPR XBP1 act | Dynein transport | UPR CHOP act | CHOP inh | Lmaj promast | T cruzi repl | CHOP inh conf | others
COC(=O)C1=C(c2ccccc2)C[C@@H]2CC[C@H]1N2C(=O)NCCCOC(C)C | -2 | nt | -3 | nt | nt | -14 | nt
COC(=O)C1=C(c2ccc(S(C)(=O)=O)cc2)C[C@@H]2CC[C@H]1N2C(=O)NCc1ccc(C(F)(F)F)cc1 | 0 | nt | -1 | nt | nt | 4 | nt
O=C1NC(=O)N(Cc2ccco2)C(=O)/C1=C/C=C/c1ccco1 | -1 | -3.8* | 0 | 108* | nt | -12 | 140* | Dynein confirm=?
O=C1NC(=O)N(c2ccc3c(c2)OCO3)C(=O)/C1=C/c1cccs1 | 13 | -0.046 | 16 | 106* | -9 | -6 | -17
O=C1NCN(c2ccccc2)C12CCNCC2 | 0 | 0.88 | 1 | 101* | 10 | -5 | 10
Cc1ccc(/C=C2\C(=O)NC(=O)N(Cc3ccccc3Cl)C2=O)o1 | 19 | -2.2 | 4 | 105* | 16 | -20 | -28
